Legend:
Mus musculus [1] = assay: Analgesic activity in ICR mouse assessed as pain threshold variation at 0.13 mmol/kg, ip after 150 mins by tail flick test; type: functional
Procedure, shortened: (§1)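 Male ICR mice (25 ± 2 g), kept on a 12/12 h light/dark cycle at 21 ± 2 °C for one day before use. Each received a single i.p. injection in 0.2 ml saline + 0.01 ml DMSO + 0.02 ml Tween-80. Vehicle-only mice served as controls. Basal tail-flick threshold was measured four times (BPT). Thresholds were then read every 30 min for 150 min. PTV = (post-dose threshold − BPT)/BPT. n = 10, x ± SD.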

Mus musculus [2] = assay: Analgesic activity in ICR mouse assessed as pain threshold variation at 0.13 mmol/kg, ip after 60 mins by tail flick test relative to control; type: functional; procedure, shortened: as §1
Mus musculus [3] = assay: Analgesic activity in ICR mouse assessed as pain threshold variation at 0.13 mmol/kg, ip after 30 mins by tail flick test relative to control; type: functional; procedure, shortened: as §1
Mus musculus [4] = assay: Analgesic activity in ICR mouse assessed as pain threshold variation at 0.13 mmol/kg, ip after 90 mins by tail flick test relative to control; type: functional; procedure, shortened: as §1
[5] = Cardiovascular toxicity in rat aorta assessed as inhibition of noradrenaline-induced vasoconstriction at 5 mM relative to control; type: tissue-based; conditions: isolated rat aorta
Procedure, shortened: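 Rat aortic strips were contracted with noradrenaline, washed, stabilized for 30 min, and contracted again. At peak contraction, compound was added (final 5 × 10^-3 M) or vehicle alone. The relaxant response was recorded as percentage inhibition of the contraction.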

Mus musculus [6] = assay: Analgesic activity in ICR mouse assessed as pain threshold variation at 0.13 mmol/kg, ip after 120 mins by tail flick test; type: functional; procedure, shortened: as §1
Mus musculus [7] = assay: Thrombotic toxicity in ICR mouse assessed as tail bleeding time at 1.3 mmol/kg, ip after 5 mins; type: organism-based; conditions: in vivo
Procedure, shortened: (§2)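 Male ICR mice (25 ± 2 g) were kept one day on a 12/12 h light/dark cycle at 21 ± 2 °C. Each received a single i.p. dose of 1.30 mmol/kg in saline/DMSO/Tween-80 (0.2/0.01/0.02 ml), or the solvent only. The restrained mouse had 1 mm cut from the tail before dosing and at 5, 15, 30 and 60 min. Bleeding time (s) is reported as mean ± SD.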

Mus musculus [8] = assay: Thrombotic toxicity in ICR mouse assessed as tail bleeding time at 1.3 mmol/kg, ip after 15 mins; type: organism-based; conditions: in vivo, 0.25 h; procedure, shortened: as §2
Mus musculus [9] = assay: Thrombotic toxicity in ICR mouse assessed as tail bleeding time at 1.3 mmol/kg, ip after 30 mins; type: organism-based; conditions: in vivo, 0.5 h; procedure, shortened: as §2
Mus musculus [10] = assay: Thrombotic toxicity in ICR mouse assessed as tail bleeding time at 1.3 mmol/kg, ip after 60 mins; type: organism-based; conditions: in vivo, 1 h; procedure, shortened: as §2
Mus musculus [11] = assay: Analgesic activity in ICR mouse assessed as pain threshold variation at 0.0013 mmol/kg, ip after 30 mins by tail flick test relative to control; type: functional; procedure, shortened: as §1
Mus musculus [12] = assay: Analgesic activity in ICR mouse assessed as pain threshold variation at 0.0013 mmol/kg, ip after 60 mins by tail flick test relative to control; type: functional; procedure, shortened: as §1
Mus musculus [13] = assay: Analgesic activity in ICR mouse assessed as pain threshold variation at 0.013 mmol/kg, ip after 90 mins by tail flick test relative to control; type: functional; procedure, shortened: as §1
Mus musculus [14] = assay: Analgesic activity in ICR mouse assessed as pain threshold variation at 0.0013 mmol/kg, ip after 120 mins by tail flick test relative to control; type: functional; procedure, shortened: as §1
Mus musculus [15] = assay: Analgesic activity in ICR mouse assessed as pain threshold variation at 0.0013 mmol/kg, ip after 150 mins by tail flick test relative to control; type: functional; procedure, shortened: as §1
Mus musculus [16] = assay: Analgesic activity in ICR mouse assessed as pain threshold variation at 0.0013 mmol/kg, ip after 90 mins by tail flick test relative to control; type: functional; procedure, shortened: as §1
Mus musculus [17] = assay: Analgesic activity in ICR mouse assessed as pain threshold variation at 0.013 mmol/kg, ip after 60 mins by tail flick test relative to control; type: functional; procedure, shortened: as §1
Mus musculus [18] = assay: Analgesic activity in ICR mouse assessed as pain threshold variation at 0.013 mmol/kg, ip after 120 mins by tail flick test relative to control; type: functional; procedure, shortened: as §1
Mus musculus [19] = assay: Analgesic activity in ICR mouse assessed as pain threshold variation at 0.013 mmol/kg, ip after 150 mins by tail flick test relative to control; type: functional; procedure, shortened: as §1
Mus musculus [20] = assay: Analgesic activity in ICR mouse assessed as pain threshold variation at 0.013 mmol/kg, ip after 30 mins by tail flick test relative to control; type: functional; procedure, shortened: as §1

Compound	Activity (Mus musculus [1])	Activity (Mus musculus [2])	Activity (Mus musculus [3])	Activity (Mus musculus [4])	inhibition at 5000 µM [5]	Activity (Mus musculus [6])	Activity (Mus musculus [7])	Activity (Mus musculus [8])	Activity (Mus musculus [9])	Activity (Mus musculus [10])	Activity (Mus musculus [11])	Activity (Mus musculus [12])	Activity (Mus musculus [13])	Activity (Mus musculus [14])	Activity (Mus musculus [15])	Activity (Mus musculus [16])	Activity (Mus musculus [17])	Activity (Mus musculus [18])	Activity (Mus musculus [19])	Activity (Mus musculus [20])
CC1(C)N=C(c2ccccc2)N(O)C1(C)C	35.48%	37.68%	43.67%	37.07%	22.9%	37.41%	117 s	119 s	118 s	117 s										
COc1ccc(C2=NC(C)(C)C(C)(C)N2O)cc1	46.74%	76.13%	64.55%	66.49%	19.7%	65.23%	119 s	118 s	118 s	118 s										
COc1ccc(C2=NC(C)(C)C(C)(C)N2O)cc1OC	35.37%	50.12%	50.9%	54.54%	17.9%	38.43%	117 s	117 s	118 s	118 s										
CC1(C)N=C(c2ccc3c(c2)OCO3)N(O)C1(C)C	60.22%	68.46%	58.82%	67.15%	21.9%	59.77%	120 s	119 s	119 s	118 s										
CC1(C)N=C(c2ccccc2O)N(O)C1(C)C	67.3%	49.93%	50.76%	68.27%	22.9%	73.13%	118 s	117 s	119 s	118 s										
CC1(C)N=C(c2cccc(O)c2)N(O)C1(C)C	72.88%	59.38%	50.69%	59.94%	46.3%	77.78%	117 s	119 s	118 s	119 s										
CC1(C)N=C(c2ccc(O)cc2)N(O)C1(C)C	27.62%	74.74%	57.6%	79.8%	13.6%	53.45%	116 s	118 s	119 s	119 s										
COc1ccc(C2=NC(C)(C)C(C)(C)N2O)cc1O	41.62%	59.85%	44.33%	60.71%	35.1%	50.77%	120 s	118 s	117 s	119 s										
CC1(C)N=C(c2ccc([N+](=O)[O-])cc2)N(O)C1(C)C	47.81%	38.32%	44.15%	36.31%	32.7%	35.97%	118 s	117 s	117 s	117 s										
CC1(C)N=C(c2ccc(Cl)cc2Cl)N(O)C1(C)C	45.99%	46.31%	46.97%	44.1%	15.9%	46.12%	117 s	117 s	119 s	119 s										
CC1(C)N=C(c2ccccc2F)N(O)C1(C)C	90.94%	72.72%	66.15%	73.25%	22.7%	75.97%	117 s	117 s	119 s	119 s	27.64%	36.02%	54%	37.8%	47.03%	36.96%	53.11%	56.97%	69.89%	45.44%
CN(C)c1ccc(C2=NC(C)(C)C(C)(C)N2O)cc1	31.27%	39.44%	34.3%	40.17%	6.63%	37.34%	117 s	117 s	117 s	119 s										
CC1(C)N=C(c2ccc(Br)cc2)N(O)C1(C)C	70.19%	89.78%	29.02%	75.18%	18.4%	75.77%	118 s	119 s	118 s	120 s	11.32%	43.9%	53.75%	31.87%	26.57%	34.49%	68.89%	52.98%	47.7%	19.33%
CC1(C)N=C(c2ccccc2[N+](=O)[O-])N(O)C1(C)C	40.04%	45.14%	28.95%	45.93%	30.2%	50.91%	119 s	119 s	119 s	118 s										
COc1ccc(C2=NC(C)(C)C(C)(C)N2O)c(OC)c1	37.89%	44.85%	52.93%	44.96%	23.3%	38.34%	118 s	118 s	119 s	117 s										
CC1(C)N=C(c2ccc(Cl)c(Cl)c2)N(O)C1(C)C	50.62%	21.43%	20.52%	41.9%	22.8%	40.17%	118 s	118 s	118 s	117 s										
CC1(C)N=C(c2cccc([N+](=O)[O-])c2)N(O)C1(C)C	70.83%	62.07%	52.76%	63.46%	31.8%	60.26%	117 s	118 s	119 s	117 s										
Cc1ccc(C2=NC(C)(C)C(C)(C)N2O)cc1	45.41%	55.16%	42.06%	48.82%	16.7%	39.96%	119 s	118 s	117 s	119 s										
COc1cc(C2=NC(C)(C)C(C)(C)N2O)ccc1O	40.56%	61.52%	47.57%	60.65%	20.6%	52.21%	119 s	118 s	119 s	117 s										

— ChEMBL document CHEMBL1156678, “A new class of analgesic agents toward prostacyclin receptor inhibition: synthesis, biological studies and QSAR analysis of 1-hydroxyl-2-substituted phenyl-4,4,5,5-tetramethylimidazolines” (Eur J Med Chem, 2008)
